Bioassay records as filed in PubChem.
This is a sample that favours compounds with a hit; in the whole collection about 1.9% have one here.
NPY Y1 blocker: NPY-Y1 receptor antagonists, primary screen, cell-based | HEK293-CNG Y1 cells, membrane potential fluorescence; NPY at EC95, then isoproterenol | inhibition, % at 3.6 µM | 1% of 200,000 active | AID 1040, 2008;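 active = inhibition above the campaign mean inhibition of all tested compounds plus 3 SD, cut at about 20% in these data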;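 note: 0% = DMSO wells given NPY plus isoproterenol and 100% = isoproterenol alone without NPY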
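Assay system: HEK293 cells with Y1 receptor plus CNG channel | Probe or stimulus: NPY (25 nM), isoproterenol (1 µM), Ro 20-1724 (25 µM) | Timing: Compound incubation 1 h at room temperature, readout 45 min post-stimulation | Measured by: Membrane-potential fluorescent dye readout | Benchmarks: High control isoproterenol alone, low control NPY with isoproterenol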
NPY Y2 blocker: NPY-Y2 receptor antagonists, primary screen, cell-based. 0.99% of 140,000 active. NPY-Y2 expressing cells, antagonist mode. Neuropeptide Y receptor type 2 (Homo sapiens), P49146. inhibition, % at 2.7 µM; in the data active = inhibition above about 17%;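 note: 0% = vehicle with agonist challenge and 100% = reference antagonist with challenge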
Target sequence (P49146 whole entry, looked up): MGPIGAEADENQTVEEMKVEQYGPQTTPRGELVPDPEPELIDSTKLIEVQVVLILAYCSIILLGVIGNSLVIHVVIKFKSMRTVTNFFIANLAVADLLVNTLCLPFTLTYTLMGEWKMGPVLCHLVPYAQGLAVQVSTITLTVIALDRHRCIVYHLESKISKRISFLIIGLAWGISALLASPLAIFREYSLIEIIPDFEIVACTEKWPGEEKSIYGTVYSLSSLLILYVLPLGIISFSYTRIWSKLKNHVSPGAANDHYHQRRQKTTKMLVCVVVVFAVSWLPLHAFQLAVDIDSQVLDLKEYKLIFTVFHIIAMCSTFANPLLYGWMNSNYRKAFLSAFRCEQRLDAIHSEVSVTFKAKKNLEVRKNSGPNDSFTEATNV
NPY-Y2 PAM-ag: NPY-Y2 potentiators or agonists, primary screen, cell-based; Neuropeptide Y receptor type 2 (Homo sapiens), P49146; cells expressing NPY-Y2, potentiator/agonist read-out; activation, % at 3.6 µM; 0.45% of 220,000 active; AID 1359, 2008; in the data active = activation above about 27%;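 note: cells stimulated with NPY near EC25 plus isoproterenol at EC100; 0% = vehicle plus submaximal agonist and 100% = vehicle plus saturating agonist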
NPY1 pot ag: NPY-Y1 receptor potentiators or agonists, primary screen, cell-based | 0.37% of 220,000 active | AID 1304, 2008 | activation, % at 3.6 µM | Neuropeptide Y receptor type 1 (Homo sapiens), P25929 | NPY-Y1 expressing cells, potentiator/agonist activation; in the data active = activation above about 33%, passing the limit was not always enough;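 note: cells stimulated with NPY at EC10 then isoproterenol at EC100; 0% = low agonist plus stimulus and 100% = saturating agonist plus stimulus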
NPY-Y2 confirm: NPY-Y2 potentiators or agonists, confirmation, cell-based. 20% of 450 active. shares compounds with NPY-Y2 PAM-ag. cell-based NPY-Y2 potentiator/agonist assay. activation, % at 3.6 µM. AID 1539, 2009; in the data active = activation above about 33%
NPY-Y1 counter: NPY-Y1 potentiators or agonists, counter-screen for NPY-Y2 potentiator project, cell-based, fluorescence; activation, % at 3.6 µM; Y1 HEK293-CNG cells, membrane potential fluorescence; 20% of 450 active; shares compounds with NPY-Y2 PAM-ag; AID 1651, 2009; in the data active = activation above about 45%;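 note: cells stimulated with submaximal NPY then isoproterenol with phosphodiesterase inhibitor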
NPY-Y1 agonist 2: NPY-Y1 direct agonists, selectivity assay for NPY-Y2 potentiator project, cell-based, fluorescence; shares compounds with NPY-Y2 PAM-ag; activation, % at 3.6 µM; HEK293 Y1-CNGC, membrane potential fluorescence, agonism; AID 1702, 2009; 37% of 450 active;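 active = activation above the mean of DMSO-only control wells plus 3 SD, cut at about 18% in these data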;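 note: cells stimulated with 1 µM isoproterenol plus the PDE inhibitor Ro 20-1724; 0% = isoproterenol with DMSO and no NPY and 100% = 40 nM NPY; Y1 agonists lower the membrane potential dye signal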
CNGC inh: CNGC cAMP sensor activity inhibitors, counter-screen for NPY-Y2 potentiator project, cell-based, HEK293-CNG parental, membrane potential fluorescence. shares compounds with NPY-Y2 PAM-ag. isoproterenol cAMP. inhibition, % at 3.6 µM. 32% of 450 active;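 active = inhibition above the control-well mean plus 3 SD of those wells, cut at about 22% in these data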;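 note: 0% = DMSO with isoproterenol and 100% = DMSO without isoproterenol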
NPY-Y2 ag 2: NPY-Y2 direct agonists, counter-screen for NPY-Y2 potentiator project, cell-based, fluorescence; shares compounds with NPY-Y2 PAM-ag; HEK293 Y2/CNGC cells, membrane potential fluorescence, agonist mode; activation, % at 3.6 µM; 56% of 450 active; AID 1710, 2009;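 active = activation above the mean of solvent-only control wells plus 3 SD, cut at about 10% in these data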;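 note: cells stimulated by isoproterenol with no NPY added so direct agonism is tested; 0% = DMSO with isoproterenol alone and 100% = NPY at EC100 plus isoproterenol; agonism lowers probe fluorescence through less cAMP and CNG channel opening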
Starred values were filed as active, the others as inactive; . = no result shown.

SMILES	NPY Y1 blocker	NPY Y2 blocker	NPY-Y2 PAM-ag	NPY1 pot ag	NPY-Y2 confirm	NPY-Y1 counter	NPY-Y1 agonist 2	CNGC inh	NPY-Y2 ag 2
C=C(C)CN(CC)C(=O)CC1C(=O)NCCN1CC(C)(C)C (stereo not given)	.	.	51*	17	1	11	-1	2	6
N/C(=N\OC(=O)c1ccc(OCC(F)(F)F)nc1)c1ccc(Cl)cc1	.	.	82*	-36	-11	-5	-16	-11	9
O=C(CSc1nc(C2CC2)nc2sc3c(c12)CCCC3)NCc1ccco1	2	11	5	-6	.	.	.	.	.
Cc1cc(CN(C)C(=O)c2cc(COc3ccc4ncccc4c3)on2)on1	-3	.	38*	-8	-6	-44	-28	-12	-11
Cc1ccc(NC(=O)Nc2cccc([N+](=O)[O-])c2)cc1F	-3	-3	32*	31	21	24	15	18	17*
Cn1c(=O)c([N+](=O)[O-])c(NCc2ccc3c(c2)OCO3)c2ccccc21	.	.	99*	3	-15	-29	-24	-9	-10
O=S(=O)(Nc1ncnc2sc3c(c12)CCC3)c1cc(F)ccc1F	.	.	12	17	.	.	.	.	.
O=C(C1CCN(S(=O)(=O)c2cnc[nH]2)CC1)N(CCc1ccccc1)Cc1ccccc1	3	.	10	-17	.	.	.	.	.
COc1ccc(NC(=O)CCCc2c[nH]c3ccccc23)cc1OC	1	1	-3	-6	.	.	.	.	.
CC1(C)C=C(c2ccc(O)cc2)CC(C)(C)N1	-2	0	36*	23	0	-1	-11	2	6
Cc1ccc(O)c(-c2cc(-c3ccccc3[N+](=O)[O-])[nH]n2)c1	-12	-7	35*	31	34*	38	36*	33*	35*
CC1CN(C(=O)/C(C#N)=C2\N=C(NC(=O)c3ccc(F)cc3)c3ccccc32)CC(C)O1 (stereo not given)	.	.	-2	14	.	.	.	.	.
CCCOc1ccc(/C=N/Nc2ccc(C(=O)O)cc2)c(OCCC)c1	1	.	30*	15	13	17	11	9	21*
CN(C(=O)c1ccccn1)C1(C(=O)NC2CCCCC2)CCCCC1	7	8	-3	9	.	.	.	.	.
CC(NC(=O)c1ccc(N)cc1)c1ccccc1 (stereo not given)	1	.	-4	0	.	.	.	.	.
O=C(Nc1nonc1NC(=O)c1cccs1)c1cccs1	6	.	31*	-13	-6	-18	-18	-9	4
Cc1cccc2sc(N(CCCN(C)C)C(=O)c3sc4ccccc4c3Cl)nc12	8	5	-17	-20	.	.	.	.	.
Cc1ccccc1C(=O)NC(C(N)=O)P(=O)(OC(C)C)OC(C)C (stereo not given)	.	.	3	-7	.	.	.	.	.
Cc1cc(/C=N/NC(=O)Cn2c3ccccc3c(=O)c3ccccc32)c(C)n1-c1ccc(Cl)cc1	-3	3	31*	30	29	32	0	-12	20*
CCN(CC)S(=O)(=O)c1ccc2[nH]cc(C(=O)NCCC3=CCCCC3)c(=O)c2c1	-11	-4	34*	36	19	13	13	14	23*
